Reference: ChEMBL document CHEMBL2424556, “Hybrid benzofuran-bisindole derivatives: new prototypes with promising anti-hyperlipidemic activities” (2013)
Calls of active or inactive are those of the source. No cut-off for these calls is given here.

What was measured:
[1] = Antioxidant activity assessed as inhibition of superoxide anion generation at 200 ug/mL after 30 mins by NBT reduction assay relative to control; type: functional
Procedure, shortened: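 Superoxide was generated by xanthine, xanthine oxidase (0.04 U) and nitroblue tetrazolium in 100 mM phosphate buffer pH 8.2, with or without agent at 200 µg/ml, for 30 min at 37 °C. Stopped with glacial acetic acid; formazan read at 560 nm, and % inhibition derived using ε 7.2 × 10³ M⁻¹cm⁻¹.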

Rattus norvegicus [2] = assay: Antihyperlipidemic activity in Charles-Foster rat assessed as reversal of triton-induced decrease in HDL level at 100 mg/kg, po after 18 hrs; type: functional, organism-based; design: dose 100 mg/kg
Procedure, shortened: (§1)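 Triton WR-1339 (400 mg/kg i.p.) hyperlipidemic male Charles Foster rats dosed 100 mg/kg p.o. for 18 h, 6/group. Serum was fractionated into VLDL, LDL and HDL by polyanionic precipitation and lipoprotein cholesterol measured. Mean ± SD; Student's t-test against triton group.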

Rattus norvegicus [3] = assay: Antihyperlipidemic activity in Charles-Foster rat assessed as reversal of triton-induced increase in LDL level at 100 mg/kg, po after 18 hrs; type: functional, organism-based; design: dose 100 mg/kg; procedure, shortened: as §1
Rattus norvegicus [4] = assay: Antihyperlipidemic activity in Charles-Foster rat assessed as reversal of triton-induced increase in plasma triglyceride level at 100 mg/kg, po after 18 hrs relative to triton-treated control; type: functional
Procedure, shortened: (§2)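 Male adult Charles Foster rats (200-225 g), 6 per group; triton WR-1339 400 mg/kg i.p. plus oral test agent in 0.2% gum acacia suspension, given together, diet withdrawn. After 18 h, retro-orbital EDTA blood was centrifuged 2500 g, 4 °C, 10 min; plasma was diluted 1:3 in saline and TC, PL and TG were assayed enzymatically (mg/dl). Mean ± SD; Student's t-test.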

Rattus norvegicus [5] = assay: Antihyperlipidemic activity in Charles-Foster rat assessed as reversal of triton-induced increase in plasma triglyceride level at 50 mg/kg, po after 18 hrs relative to triton-treated control; type: functional
Procedure, shortened: (§3)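 Dose-response in triton WR-1339 (400 mg/kg i.p.) hyperlipidemic male Charles Foster rats given oral agent at 50, 100 or 150 mg/kg in gum acacia suspension for 18 h, 6 rats/group. Plasma TC, PL and TG were measured enzymatically. Pooled data as mean ± SD; triton versus triton-plus-agent groups compared by t-test.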

Rattus norvegicus [6] = assay: Antihyperlipidemic activity in Charles-Foster rat assessed as reversal of triton-induced increase in plasma phospholipid level at 50 mg/kg, po after 18 hrs relative to triton-treated control; type: functional; procedure, shortened: as §3
Rattus norvegicus [7] = assay: Antihyperlipidemic activity in Charles-Foster rat assessed as reversal of triton-induced increase in plasma phospholipid level at 100 mg/kg, po after 18 hrs relative to control; type: functional; procedure, shortened: as §2
[8] = Antioxidant activity assessed as inhibition of hydroxyl radical generation at 200 ug/mL after 90 mins by spectrophotometric analysis relative to control; type: functional
Procedure, shortened: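 Hydroxyl radicals were generated non-enzymically from deoxyribose (2.8 mM), FeSO4 (2 mM), sodium ascorbate (2.0 mM) and H2O2 (2.8 mM) in KH2PO4 buffer pH 7.4, 2.5 mL final, with or without agent at 200 µg/ml, for 90 min at 37 °C. MDA was read spectrophotometrically by the thiobarbituric acid method against reference samples and reagent blanks.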

Rattus norvegicus [9] = assay: Antihyperlipidemic activity in Charles-Foster rat assessed as post heparin lipolytic activity at 100 mg/kg, po after 18 hrs by spectrophotometric analysis relative to triton-treated control; type: functional
Procedure, shortened: (§4)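 Male adult Charles Foster rats (200-225 g), 6 per group. Triton WR-1339 400 mg/kg i.p.; test agent 100 mg/kg p.o. as gum acacia (0.2% w/v) suspension in water, given simultaneously, diet withdrawn; vehicle to control and triton groups. At 18 h under thiopentone (50 mg/kg), retro-orbital blood collected into EDTA and plasma separated. Post-heparin lipolytic activity read spectrophotometrically as nmol free fatty acid/h/ml plasma; mean ± SD; Student's t-test.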

Rattus norvegicus [10] = assay: Antihyperlipidemic activity in Charles-Foster rat assessed as reversal of triton-induced increase in plasma total cholesterol level at 50 mg/kg, po after 18 hrs relative to triton-treated control; type: functional; procedure, shortened: as §3
Rattus norvegicus [11] = assay: Antihyperlipidemic activity in Charles-Foster rat assessed as reversal of triton-induced increase in plasma phospholipid level at 100 mg/kg, po after 18 hrs relative to triton-treated control; type: functional; procedure, shortened: as §2
Rattus norvegicus [12] = assay: Antihyperlipidemic activity in triton-induced Charles-Foster rat assessed as increase in plasma lecithin cholesterol acyltransferase activity at 100 mg/kg, po after 18 hrs by colorimetric assay; type: functional, organism-based; design: dose 100 mg/kg
Rattus norvegicus [13] = assay: Antihyperlipidemic activity in Charles-Foster rat assessed as reversal of triton-induced increase in plasma total cholesterol level at 100 mg/kg, po after 18 hrs relative to triton-treated control; type: functional; procedure, shortened: as §2
Rattus norvegicus [14] = assay: Antihyperlipidemic activity in Charles-Foster rat assessed as reversal of triton-induced increase in plasma triglyceride level at 100 mg/kg, po after 18 hrs relative to control; type: functional; procedure, shortened: as §2
Rattus norvegicus [15] = assay: Antihyperlipidemic activity in Charles-Foster rat assessed as reversal of triton-induced increase in plasma phospholipid level at 150 mg/kg, po after 18 hrs relative to triton-treated control; type: functional; procedure, shortened: as §3
Rattus norvegicus [16] = assay: Antihyperlipidemic activity in Charles-Foster rat assessed as reversal of triton-induced increase in plasma triglyceride level at 150 mg/kg, po after 18 hrs relative to triton-treated control; type: functional; procedure, shortened: as §3
Rattus norvegicus [17] = assay: Antihyperlipidemic activity in Charles-Foster rat assessed as reversal of triton-induced increase in plasma total cholesterol level at 100 mg/kg, po after 18 hrs relative to control; type: functional; procedure, shortened: as §2
[18] = Antioxidant activity assessed as inhibition of microsomal lipid peroxidation at 200 ug/mL by spectrophotometric analysis relative to control; type: functional
Rattus norvegicus [19] = assay: Antihyperlipidemic activity in Charles-Foster rat assessed as reversal of triton-induced increase in VLDL level at 100 mg/kg, po after 18 hrs; type: functional, organism-based; design: dose 100 mg/kg; procedure, shortened: as §1
Rattus norvegicus [20] = assay: Antihyperlipidemic activity in Charles-Foster rat assessed as reversal of triton-induced increase in plasma total cholesterol level at 150 mg/kg, po after 18 hrs relative to triton-treated control; type: functional; procedure, shortened: as §3
Rattus norvegicus [21] = assay: Antihyperlipidemic activity in Charles-Foster rat assessed as post heparin lipolytic activity at 100 mg/kg, po after 18 hrs by spectrophotometric analysis relative to control; type: functional; procedure, shortened: as §4

| Structure (SMILES) | Activity (Rattus norvegicus [4]) | Activity (Rattus norvegicus [7]) | Activity (Rattus norvegicus [9]) | Activity (Rattus norvegicus [11]) | Activity (Rattus norvegicus [13]) | Activity (Rattus norvegicus [14]) | Activity (Rattus norvegicus [17]) | Activity (Rattus norvegicus [21]) | further results |
| --- | --- | --- | --- | --- | --- | --- | --- | --- | --- |
| COc1ccc(C(=O)c2cc3cc(C(c4c[nH]c5ccc(OC)cc45)c4c[nH]c5ccc(OC)cc45)cc(C)c3o2)cc1 | -24% | 159.29 mg/dL | 16% | -23% | -23% | 164.24 mg/dL | 141.84 mg/dL | 15.32 nmol/h/mL | inhibition [1]: 33%; Activity (Rattus norvegicus [2]): Active; Activity (Rattus norvegicus [3]): Active; Activity (Rattus norvegicus [5]): -16%; Activity (Rattus norvegicus [6]): -17%; inhibition [8]: 30%; Activity (Rattus norvegicus [10]): -15%; Activity (Rattus norvegicus [12]): Active; Activity (Rattus norvegicus [15]): -24%; Activity (Rattus norvegicus [16]): -25%; inhibition [18]: 31%; Activity (Rattus norvegicus [19]): Active; Activity (Rattus norvegicus [20]): -25% |
| Cc1cc(C(c2c[nH]c3ccccc23)c2c[nH]c3ccccc23)cc2cc(C(=O)c3ccc(Cl)cc3)oc12 | -11% | 186.19 mg/dL | 9% | -10% | -11% | 192.33 mg/dL | 163.94 mg/dL | 14.39 nmol/h/mL | – |
| Cc1cc(C(c2c[nH]c3ccccc23)c2c[nH]c3ccccc23)cc2cc(C(=O)c3ccc(C#N)cc3)oc12 | -7% | 190.11 mg/dL | 5% | -8% | -7% | 200.98 mg/dL | 171.25 mg/dL | 13.87 nmol/h/mL | – |
| CCCc1cc(C(c2c[nH]c3ccc(OC)cc23)c2c[nH]c3ccc(OC)cc23)cc2cc(C(=O)c3ccc(OC)cc3)oc12 | -23% | 159.29 mg/dL | 16% | -23% | -24% | 166.4 mg/dL | 139.99 mg/dL | 15.32 nmol/h/mL | Activity (Rattus norvegicus [2]): Active; Activity (Rattus norvegicus [3]): Active; Activity (Rattus norvegicus [5]): -16%; Activity (Rattus norvegicus [6]): -18%; Activity (Rattus norvegicus [10]): -17%; Activity (Rattus norvegicus [12]): Active; Activity (Rattus norvegicus [15]): -26%; Activity (Rattus norvegicus [16]): -24%; Activity (Rattus norvegicus [19]): Active; Activity (Rattus norvegicus [20]): -24% |
| OC[C@@H](O)[C@@H](O)[C@H](O)[C@H](O)CO | – | – | – | – | – | – | – | – | inhibition [8]: 49%; inhibition [18]: 52% |
| CC(C)c1cc(C(c2c[nH]c3ccccc23)c2c[nH]c3ccccc23)cc2cc(C(=O)c3ccc(C#N)cc3)oc12 | -10% | 186.19 mg/dL | 4% | -10% | -9% | 193.81 mg/dL | 167.63 mg/dL | 13.75 nmol/h/mL | – |
| CCCc1cc(C(c2c[nH]c3ccc(O)cc23)c2c[nH]c3ccc(O)cc23)cc2cc(C(=O)c3ccc(OC)cc3)oc12 | -20% | 161.36 mg/dL | 15% | -22% | -22% | 172.88 mg/dL | 143.68 mg/dL | 15.19 nmol/h/mL | – |
